Experimental findings from ChEMBL document CHEMBL3244180, “Synthesis of branched-chain apiosylpyrimidines and their inhibition of lymphocyte proliferation” (1978) are described below.

One experiment has as its system Staphylococcus aureus. Description: Antibacterial activity against Staphylococcus aureus at 1 mg/ml. The class given is functional, organism-based. In outline: (§1)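 Organisms grown on agar plates at 37 °C. Compound dissolved at 1 mg/mL in methanol, applied to a 2-cm disk, and the disk placed on agar streaked with the organism.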
Another experiment deals with Bacillus subtilis. Description: Antibacterial activity against Bacillus subtilis at 1 mg/ml. In kind it is functional, organism-based. In outline: as §1
The test system of the next experiment is Micrococcus luteus. As to the kind of experiment: Antibacterial activity against Sarcina lutea at 1 mg/ml. In kind it is functional, organism-based. In outline: as §1
For the next experiment, the system named is Proteus vulgaris. As to the kind of experiment: Antibacterial activity against Proteus vulgaris at 1 mg/ml. In kind it is functional, organism-based. The procedure, abridged: as §1
For experiment [1], the system named is Salmonella enterica subsp. enterica serovar Gallinarum. As to the kind of experiment: Antibacterial activity against Salmonella gallinarum at 1 mg/ml. The class given is functional, organism-based. In outline: as §1
For the next experiment, the system named is Escherichia coli. Description: Antibacterial activity against Escherichia coli at 1 mg/ml. The class given is functional, organism-based. The procedure, abridged:
as §1

In a further experiment the test system is Pseudomonas aeruginosa. As to the kind of experiment: Antibacterial activity against Pseudomonas aeruginosa at 1 mg/ml. The class given is functional, organism-based. In outline: as §1
In a further experiment the test system is Ralstonia solanacearum. As to the kind of experiment: Antibacterial activity against Pseudomonas solanacearum at 1 mg/ml. In kind it is functional, organism-based. The procedure, abridged: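 Agar disk diffusion: test compound at 1 mg/mL in methanol, applied to a 2-cm disk laid on agar plates streaked with the organism.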
The subject of a further experiment is Serratia marcescens. As to the kind of experiment: Antibacterial activity against Serratia marcescens at 1 mg/ml. In kind it is functional, organism-based. In outline:
as §1

Experiment [2] concerns Saccharomyces pastorianus. Description: Antifungal activity against Saccharomyces pastorianus at 1 mg/ml. In kind it is functional, organism-based. The procedure, abridged:
as §1

The subject of another experiment is Neurospora crassa. Description: Antifungal activity against Neurospora crassa at 1 mg/ml. In kind it is functional, organism-based. In outline:
as §1

The next experiment has as its system Candida albicans. As to the kind of experiment: Antifungal activity against Candida albicans at 1 mg/ml. The class given is functional, organism-based. In outline: as §1
Experiment [3] can be described thus: Immunosuppressive activity against PHA-stimulated proliferation in rat T-lymphocytes assessed as cell viability at 1 uM […] by [3H]thymidine incorporation method relative to control. The class given is functional. As to conditions: read-out: Activity. In general terms: Incorporation of labelled thymidine or its analogues reports DNA synthesis.
Experiment [4] can be described thus: Immunosuppressive activity against PHA-stimulated proliferation in rat T-lymphocytes assessed as cell viability at 100 uM after 6 days by [3H]thymidine incorporation method relative to control. In kind it is functional. As to conditions: read-out: Activity. The procedure, abridged: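 Rat lymphocytes incubated 6 days at 37 °C with 100 μM compound; result expressed as percentage of viable lymphocytes.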

The test system of the next experiment is MGL8. Description: Growth inhibition of human MGL8 cells at 5 uM after 48 hrs. The class given is functional, cell-based. In outline: (§2)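 MGL-8 lymphoblasts seeded at 22 × 10⁴ cells/mL in stationary suspension in RPMI 1640 with 10% fetal calf serum, penicillin and streptomycin; 48 h at 37 °C; cells counted by Coulter counter; growth expressed as % of untreated control; significance tested (p < 0.01).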

Experiment [5] in a line: Growth inhibition of human MGL8 cells at 50 uM after 48 hrs relative to control. In kind it is functional. As to conditions: MGL8, 48 h, read-out: GI. The procedure, abridged:
as §2

Experiment [6] can be described thus: Growth inhibition of human MGL8 cells at 500 uM after 48 hrs relative to control. In kind it is functional. Particulars: MGL8, 48 h, read-out: GI. In outline: as §2
A further experiment relates to Human alphaherpesvirus 2. Description: Antiviral activity against HSV2 infected in BHK cells assessed as reduction of viral plaque at 4 uM after 24 hrs. In kind it is functional. The procedure, abridged: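 BHK confluent monolayers in 24-well trays; supernatant removed and 50 μL virus dilution added per well; 2 h at 37 °C, 5% CO2, 100% humidity with intermittent agitation. Eagle's medium containing tryptose phosphate broth and calf serum then added; viral plaques counted after 24 h.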

The next experiment relates to T-cell. Description: Immunosuppressive activity against PHA-stimulated proliferation in rat T-lymphocytes assessed as cell viability at 0.01 to 0.1 uM […] by [3H]thymidine incorporation method relative to control. In kind it is functional, cell-based.

Structures are written as SMILES. Active and inactive are the calls of the source. The rule behind the calls is not given here.

Turning to `CC(=O)O[C@H]1[C@H](n2cc(Br)c(=O)[nH]c2=O)OC[C@@]12COC(=O)O2`, the outcome (in the experiment on Staphylococcus aureus; with Bacillus subtilis; in the experiment with Micrococcus luteus; in the experiment on Proteus vulgaris; in experiment [1]; with Escherichia coli) was inactive. Further, the result (with Pseudomonas aeruginosa; in the experiment on Ralstonia solanacearum; in the experiment on Serratia marcescens; in experiment [2]; in the experiment on Neurospora crassa; with Candida albicans) was inactive.
Regarding `Nc1ncnc2c1ncn2[C@@H]1O[C@H](CO)[C@@H](O)[C@@H]1O` [VIDARABINE], the thymidine incorporation of control at 1 µM in experiment [3] is 71%. The viability at 100 µM in [4] came to 94%.
`O=c1[nH]c(=O)n([C@@H]2OC[C@@](O)(CO)[C@H]2O)cc1Br`: the “growth inhibition (GI)” value in the experiment on MGL8 was “inactive”. Also, the inhibition of growth at 50 µM in experiment [5] amounted to 52%. Moreover, in experiment [6], the inhibition of growth at 500 µM stood at 13%. Moreover, the result in the experiment on Human alphaherpesvirus 2 was inactive.
In the case of `O=c1[nH]c(=O)n([C@@H]2O[C@H](CO)[C@@H](O)[C@H]2O)cc1Br`, the “growth inhibition (GI)” value in the experiment on MGL8 was “inactive”. For the same compound, in [5], the inhibition of growth at 50 µM was determined as 40%. Besides, the inhibition of growth at 500 µM in [6] was 11%.
With `Nc1ncnc2c1ncn2[C@@H]1OC[C@@](O)(CO)[C@H]1O`, the thymidine incorporation of control at 1 µM in experiment [3] was determined as 14%. For the same compound, the viability at 100 µM in [4] amounted to 85%. Moreover, the Activity in the experiment on Human alphaherpesvirus 2 is given as 42%.
As to `Cc1cn([C@@H]2OC[C@@](O)(CO)[C@H]2O)c(=O)[nH]c1=O`, the thymidine incorporation of control at 1 µM in [3] was 56%. In experiment [4], the viability at 100 µM was 89%. Besides, the result in the experiment on T-cell, in the experiment with Human alphaherpesvirus 2, with Staphylococcus aureus, in the experiment with Bacillus subtilis, in the experiment on Micrococcus luteus and in the experiment on Proteus vulgaris was inactive. Further, the outcome (in [1]; in the experiment with Escherichia coli; in the experiment with Pseudomonas aeruginosa; with Ralstonia solanacearum; in the experiment on Serratia marcescens; in experiment [2]) was inactive. Moreover, the result in the experiment on Neurospora crassa and with Candida albicans was inactive. For the same compound, the “growth inhibition (GI)” value with MGL8 is “inactive”. Further, the inhibition of growth at 50 µM in experiment [5] is 95%. Besides, in experiment [6], the inhibition of growth at 500 µM turned out to be 83%.
On to `NC(=O)c1ncn([C@@H]2O[C@H](CO)[C@@H](O)[C@H]2O)n1` [RIBAVIRIN], for which the thymidine incorporation of control at 1 µM in experiment [3] turned out to be 127%.
Take `O=c1ccn([C@@H]2OC[C@@](O)(CO)[C@H]2O)c(=O)[nH]1`: the thymidine incorporation of control at 1 µM in [3] was found to be 16%. The viability at 100 µM in [4] worked out at 90%. Moreover, the outcome in the experiment with T-cell, in the experiment on Human alphaherpesvirus 2, with Staphylococcus aureus, in the experiment with Bacillus subtilis, in the experiment with Micrococcus luteus and in the experiment with Proteus vulgaris was inactive. The result (in experiment [1]; in the experiment on Escherichia coli; in the experiment on Pseudomonas aeruginosa; with Ralstonia solanacearum; with Serratia marcescens; in experiment [2]) was inactive. In addition, the result with Neurospora crassa and in the experiment with Candida albicans was inactive. Besides, the “growth inhibition (GI)” value in the experiment on MGL8 is “inactive”. The inhibition of growth at 50 µM in experiment [5] came to 100%. In addition, the inhibition of growth at 500 µM in [6] worked out at 72%.
On to `O=c1[nH]c(=O)n([C@@H]2O[C@H](CO)[C@@H](O)[C@H]2O)cc1I`, for which, in the experiment on MGL8, the “growth inhibition (GI)” value is “inactive”. Moreover, in [5], the inhibition of growth at 50 µM worked out at 32%. The inhibition of growth at 500 µM in experiment [6] was found to be 9%.
Take `Nc1ccn([C@@H]2O[C@H](CO)[C@@H](O)[C@@H]2O)c(=O)n1` [CYTARABINE]: the thymidine incorporation of control at 1 µM in experiment [3] amounted to 18%. Also, the viability at 100 µM in [4] came to 76%. Further, in the experiment on T-cell, the result was inactive.
For the compound `O=c1[nH]c(=O)n([C@@H]2OC[C@@](O)(CO)[C@H]2O)cc1I`, the “growth inhibition (GI)” value with MGL8 was “inactive”. In addition, the inhibition of growth at 50 µM in [5] turned out to be 24%. Besides, the inhibition of growth at 500 µM in experiment [6] worked out at 6%. In addition, the result in the experiment with Human alphaherpesvirus 2 was inactive.
`Nc1ncnc2c1ncn2[C@@H]1OC[C@](O)(CO)[C@H]1O`: the thymidine incorporation of control at 1 µM in experiment [3] stood at 159%. Besides, the viability at 100 µM in experiment [4] was determined as 91%. Further, in the experiment with T-cell, the outcome was inactive.
Regarding `CC(=O)O[C@H]1[C@H](n2cc(I)c(=O)[nH]c2=O)OC[C@@]12COC(=O)O2`, the outcome (with Staphylococcus aureus; with Bacillus subtilis; in the experiment with Micrococcus luteus; with Proteus vulgaris; in [1]; in the experiment with Escherichia coli) was inactive. The outcome (in the experiment with Pseudomonas aeruginosa; with Ralstonia solanacearum; with Serratia marcescens; in experiment [2]; with Neurospora crassa; with Candida albicans) was inactive.
